Compound activity (PubChem)
PDI turbidity: inhibitors of human PDI, primary screen, biochemical, turbidity, single point, plate reader. Protein disulfide-isomerase (Homo sapiens), P07237. PDI insulin aggregation turbidity, A650, 90 min. inhibition, % at 10 µM. 0.052% of 350,000 active;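 active = mean inhibition across replicates of 30% or more, whatever share of single replicates reach that level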
Target sequence (P07237 whole entry, looked up): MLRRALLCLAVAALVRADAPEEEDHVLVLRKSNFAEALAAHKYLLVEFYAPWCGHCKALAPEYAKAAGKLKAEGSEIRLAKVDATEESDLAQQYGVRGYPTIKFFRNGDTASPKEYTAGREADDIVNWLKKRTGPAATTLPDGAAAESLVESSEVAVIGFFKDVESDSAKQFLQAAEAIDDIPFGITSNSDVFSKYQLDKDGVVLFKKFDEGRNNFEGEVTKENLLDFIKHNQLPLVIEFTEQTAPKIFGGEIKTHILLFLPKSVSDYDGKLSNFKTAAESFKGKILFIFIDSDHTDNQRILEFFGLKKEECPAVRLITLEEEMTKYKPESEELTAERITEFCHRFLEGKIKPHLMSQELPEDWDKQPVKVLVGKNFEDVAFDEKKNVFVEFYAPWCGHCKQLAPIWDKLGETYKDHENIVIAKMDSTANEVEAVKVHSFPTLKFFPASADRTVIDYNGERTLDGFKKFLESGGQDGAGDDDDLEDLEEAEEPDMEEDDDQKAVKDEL
S100A4 MyoIIA: inhibitors of S100A4-myosin IIA peptide binding, primary screen, biochemical, fluorescence polarization, TAMRA-MyoIIA peptide | Protein S100-A4 (Homo sapiens), P26447 | 0.14% of 360,000 active | inhibition, % at 10.7 µM;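 active = mean inhibition of at least 70% across replicates, with every replicate also reaching that level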
Target sequence (P26447 whole entry, looked up): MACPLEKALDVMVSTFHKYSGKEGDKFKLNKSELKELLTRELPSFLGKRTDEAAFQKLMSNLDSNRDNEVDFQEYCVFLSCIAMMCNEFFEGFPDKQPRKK
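Compound dosing: one dose per compound; test system: human S100A4 monomer with TAMRA-labelled myosin IIA peptide; probe or stimulus: TAMRA-labelled myosin IIA heavy-chain peptide probe, 5 nM; medium: HEPES buffer with Ca2+, pH 7.2; schedule: 5 min incubation before reading; benchmarks: neutral control DMSO, positive control TFP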
SIRT5 block: SIRT5 desuccinylase inhibitors, primary screen, biochemical, fluorescence imaging, single point, set 5. NAD-dependent protein deacylase sirtuin-5, mitochondrial (Homo sapiens), Q9NXA8. Purified SirT5, succinyl-peptide AMC, trypsin-coupled fluorescence. inhibition, % at 15 µM. 1.1% of 330,000 active. AID 652115, 2013; in the data active = inhibition above about 15%
ERp5 block: inhibitors of ERp5-driven insulin aggregation, primary screen, biochemical, turbidity, absorbance 650 nm, single point; Protein disulfide-isomerase A6 (Homo sapiens), Q15084; 90 min; inhibition, % at 9.99 µM; 0.05% of 350,000 active;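 active = mean replicate inhibition above about 25%, with every replicate also reaching it, limit read from the data, passing the limit was not always enough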
INS-1E GSIS act: GLuc luminescence reporter in INS-1E cells, primary screen for activators of glucose-dependent secretion of insulin | AID 743287, 2014 | activation, % at 16.6 µM | INS-1E GLuc reporter insulin secretion, 2-3 h | 0.61% of 370,000 active;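 active = lowest replicate activation of at least 40%, so every replicate reaches that level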
Numbers stand for hits; - = inactive; . = no result shown; + = active, no number; ! = not confirmed by another sample. In the library only some 1.5% were active in any assay of this set; here they are far more common.

SMILES	PDI turbidity	S100A4 MyoIIA	SIRT5 block	ERp5 block	INS-1E GSIS act
CCCOP(=O)(c1ccccc1)c1ccccc1	-	-	-	-	-
CCCNC(=O)C[C@H]1CC[C@H]2[C@@H](COC[C@H](O)CN2CC2CCCCC2)O1	.	-	-	-	-
O=S(=O)(NCC1CCCO1)c1ccc(Cl)cc1 (stereo not drawn)	-	-	-	-	-
CC=Cc1ccc2n(c1=O)C[C@H]1[C@H](CO)[C@@H](C(=O)NCCC)N(Cc3cccc(F)c3)[C@@H]21 (mixture of isomers)	.	-	-	-	-
COCC(=O)N1CCC2(CC1)CN(Cc1ccccc1Cl)[C@@H](CO)c1c2c2ccc(OC)cc2n1C	.	.	.	.	-
COc1ccc(C2=NN(C(=O)CCCC(=O)O)C(c3cccs3)C2)cc1OC (stereo not drawn)	-	-	-	-	104
COc1ccc(/C=N/NS(=O)(=O)c2ccccc2)cc1OC	-	-	-	-	71
C[C@@H]1CN([C@@H](C)CO)S(=O)(=O)c2ccc(-c3cccnc3)cc2O[C@@H]1CN(C)C(=O)C1CC1	.	.	.	.	-
CCCNC(=O)NC[C@@H]1[C@H](c2ccc(C3=CCCC3)cc2)[C@@H](CO)N1C(=O)CC	.	-	-	-	-
COc1cccc(-c2ccc3c(c2)O[C@@H](CN(C)C)[C@@H](C)CN([C@H](C)CO)S3(=O)=O)c1	.	-	-	-	-
Cc1cccc(C(=O)OCC(=O)NC(=O)c2ccccc2)c1O	-	-	16	-	-
Cc1ccccc1Cn1ccc(NC(=O)c2cc3nc(-c4ccco4)cc(C(F)(F)F)n3n2)n1	-	.	.	.	66
CCOc1ccc(S(=O)(=O)NN2Cc3ccccc3C2=N)cc1	-	-	18	-	-
O=C(Nc1cc(F)ccc1F)N1CC(=O)N2[C@H](C1)[C@H](c1ccc(C#CC3CCCCC3)cc1)[C@@H]2CO	.	-	18	-	-
CCNC(=O)C[C@@H]1CC[C@H]2[C@@H](COc3ccc(NC(=O)c4ccc(F)cc4)cc3C(=O)N2C)O1	.	-	-	-	-
COc1cc(/C=C2\SC(=S)N(NS(=O)(=O)c3ccccc3)C2=O)cc(OC)c1OC	-	-	-	-	-
CN1C(=O)c2cc(NC(=O)Nc3ccccc3F)ccc2OC[C@@H]2O[C@@H](CC(=O)O)CC[C@H]21	.	.	.	.	-
CCS(=O)(=O)NCC[C@H]1CC[C@@H](NC(=O)Cc2ccccn2)[C@H](CO)O1	.	-	-	-	-
O=C(C1=NN[C@@H]2C(=O)N(c3cccc(F)c3)C(=O)[C@H]12)c1ccc2ccccc2n1	-	-	16	-	.
C[C@@H]1CCCCO[C@H](CN(C)C(=O)Nc2cccc3ccccc23)[C@@H](C)CN([C@H](C)CO)C(=O)c2cc(N(C)C)ccc2O1	-	-	27!	-	-
Cc1ccccc1S(=O)(=O)N1CCCCN2[C@H](CO)[C@H](c3ccc(-c4ccccc4)cc3)[C@H]2C1	.	-	17	-	.
CC(=O)Nc1cccc(C(=O)NC2CCCc3c2cnn3-c2ccccc2F)c1 (stereo not drawn)	-	199	-	-	-
CCC(CC)CN1CCC(CN2C(=S)NC[C@@H]2[C@@H](C)CC)CC1	-	-	19	-	-
O=C1N[C@@H](Cc2ccccc2)C(=O)N2[C@@H]1C[C@]1(Br)c3ccccc3N(S(=O)(=O)c3ccccc3)[C@H]21	.	-	-	-	.
COCCOC(=O)C1=C(C)NC(=O)N(C(C)=O)C1c1ccc(Cl)cc1 (stereo not drawn)	-	.	.	.	56
SMILES	PDI turbidity	S100A4 MyoIIA	SIRT5 block	ERp5 block	INS-1E GSIS act
Cc1ccc(C)c(NC(=S)NC(C)C(c2ccccc2)N2CCN(C)CC2)c1 (stereo not drawn)	-	-	-	-	-
COc1ccc(C#Cc2ccc([C@H]3[C@H](CO)N4CCCCN(Cc5ccccc5F)C[C@@H]34)cc2)cc1	.	-	-	-	-
COc1ccc(C)c2sc(N(CCCN(C)C)C(=O)c3ccc(S(=O)(=O)N4CCc5ccccc5C4)cc3)nc12	-	-	-	-	189
CCc1cc(=O)oc2cc(C)cc(OC(C)C(=O)NCCCN3CCCC3=O)c12 (stereo not drawn)	-	-	-	-	-
CCCCN1C(=O)C(CC(=O)NCC2CCCCC2)CC(C(=O)N(CC)CC)=C1C (stereo not drawn)	-	-	17	-	-
CCc1nnc(NC(=O)CSc2nc3cc4c(cc3cc2CC)OCCO4)s1	-	.	.	.	49
COc1ccc2c3c(n(C)c2c1)[C@H](CO)N(C(=O)c1ccccc1)CC31CCN(C(=O)c2ccccc2)CC1	.	73	-	-	-
Cn1c(=O)c2cc(NC(=S)NCc3ccccc3F)ccc2n1Cc1ccccc1	-	-	-	-	-
CC1(C)OC(=O)C2=C(C[C@@H](C3CCCC3)O[C@H]2c2ccc(Cl)cc2)O1	.	-	.	-	-
Fc1ccccc1Cc1noc(CN2CCCC(CN3CCOCC3)C2)n1 (stereo not drawn)	-	-	22	-	-
CC(=O)N(C)C[C@H]1Oc2cc(C3=CCCCC3)ccc2S(=O)(=O)N([C@@H](C)CO)C[C@@H]1C	.	.	.	.	-
O=C(Cc1ccccn1)N[C@@H]1CC[C@@H](CCNS(=O)(=O)c2cccc(F)c2)O[C@H]1CO	.	132	-	-	-
COc1ccccc1CN1[C@@H]2CNC[C@H]1C2c1ccc(/C=C/c2ccccc2)cc1 (stereo partly drawn)	.	.	.	.	-
O=C(CN1C(=O)/C(=C/c2ccco2)SC1=S)Nc1ccc(C(=O)O)c(O)c1	-	-	62	-	-
CCCNC(=O)N1CC2(CN(S(=O)(=O)c3ccccc3)C2)c2c(n(C)c3cc(OC)ccc23)[C@H]1CO	.	-	-	-	-
C[C@@H]1CN([C@H](C)CO)C(=O)Cc2cc(NS(=O)(=O)c3ccc(Cl)cc3)ccc2O[C@@H]1CN(C)Cc1ccc(Cl)c(Cl)c1	.	-	16	-	-
Cc1noc(C)c1S(=O)(=O)Nc1ccc2c(c1)C(=O)N([C@@H](C)CO)C[C@H](C)[C@@H](CN(C)Cc1ccc(Cl)c(Cl)c1)OCCCC[C@H](C)O2	.	-	-	-	-
C[C@@H]1CN([C@@H](C)CO)S(=O)(=O)c2ccc(C#CC(C)(C)O)cc2O[C@@H]1CN(C)Cc1ccc(-c2ccccc2)cc1	.	-	19	-	-
CC(C)NC(=O)CSCc1cccc(Br)c1	-	-	19	-	-
O=C(/C=C/c1ccc2c(c1)OCO2)Nc1c(C(=O)O)[nH]c2ccccc12	-	-	.	-	-
